KCNK9 block – inhibitors of human KCNK9 two-pore domain potassium channel | hit rate 1.2% among 310,000 | HEK293 KCNK9, FluxOR thallium flux fluorescence; active compounds read low | B-score at 10 µM;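 active = ratio B-score over 3 SD below the library mean, with starting fluorescence within 5 SD of its mean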;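 also: negative B-score means less thallium flux so channel inhibition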
Target sequence (Q9NPC2 whole entry, looked up, the tested form may be a part): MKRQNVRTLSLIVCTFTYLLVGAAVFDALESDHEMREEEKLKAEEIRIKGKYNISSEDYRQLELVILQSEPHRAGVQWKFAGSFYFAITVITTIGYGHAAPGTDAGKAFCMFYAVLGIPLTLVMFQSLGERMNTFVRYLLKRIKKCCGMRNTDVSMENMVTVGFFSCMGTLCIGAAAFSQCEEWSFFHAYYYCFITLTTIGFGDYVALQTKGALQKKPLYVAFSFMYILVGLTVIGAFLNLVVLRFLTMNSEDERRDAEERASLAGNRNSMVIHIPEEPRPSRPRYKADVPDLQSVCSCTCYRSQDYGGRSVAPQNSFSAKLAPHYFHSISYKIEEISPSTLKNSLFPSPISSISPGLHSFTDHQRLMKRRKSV
hERG protect – shields human hERG channel from block by proarrhythmic agents. Q12809. CHO-hERG, FluxOR thallium flux, dofetilide IC70 present. activation (rescue from dofetilide block), less the hit threshold, % at 10 µM. hit rate 0.51% among 310,000;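 active = activation above the mean of controls blocked by dofetilide plus 5 SD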;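 also: thallium influx through hERG after potassium depolarization seen as dye fluorescence rise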
KCNQ1 act – potentiates or activates the human KCNQ1 potassium channel; CHO-K1 KCNQ1, thallium flux FluxOR fluorescence; active compounds read high; B-score at 10 µM; hit rate 0.35% among 310,000; AID 2648;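 active = fluorescence ratio B-score, a plate-corrected score, at least three library SD, with initial intensity B-score within 5 SD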
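Assay system: stable KCNQ1 CHO-K1 line; medium: assay buffer, equal DMSO in all wells; timing: 90 min dye loading and 20 min compound exposure, both at room temperature; technique: kinetic FluxOR thallium fluorescence, 10-s 1-Hz baseline, 110-s post-stimulus read; read-out basis: B score of baseline-normalized fluorescence ratio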
KCNK3 inh – human KCNK3 channel inhibition, primary screen | B-score at 10 µM | hit rate 0.84% among 340,000 | CHO-KCNK3 thallium flux, FluxOR fluorescence; active compounds read low | O14649;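 active = B-score under library mean minus 4 SD, starting fluorescence ratio at most library mean plus 5 SD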;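 also: more negative B-score means stronger inhibition of thallium flux through KCNK3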
KCNQ1 inh – inhibitors of human KCNQ1 potassium channel | hit rate 1.3% among 310,000 | B-score at 10 µM | CHO-K1 KCNQ1, FluxOR thallium flux fluorescence; active compounds read high;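 active = compounds whose thallium flux B-score, printed positive for inhibition, exceeds three library SD while starting fluorescence stays within three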;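 also: channel opened by potassium depolarization with thallium stimulus after 20 min compound exposure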
KCNK9 block conf – human KCNK9 inhibitor confirmation. shares compounds with KCNK9 block. AID 492992. inhibition, % at 10 µM. HEK293 KCNK9 cells, FluxOR thallium flux fluorescence. hit rate 43% among 4,900;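 active = thallium signal inhibited by more than 5 SD of the compound-free buffer control wells, on both duplicate plates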
Kir2-1 spec – tests whether KCNK9 modulators also affect mouse Kir2.1; AID 492993; hit rate 4% among 4,900; shares compounds with KCNK9 block; inhibition, % at 10 µM; Kir2.1 cells, FluxOR thallium flux fluorescence;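 active = thallium signal drop more than 5 SD beyond the mean of the no-compound control wells, seen in both duplicate plates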;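 also: signal is fluorescence rise after thallium addition divided by baseline fluorescence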
HEK293 Tl ctr – second check of KCNK9 modulator effects in non-induced HEK293 cells. shares compounds with KCNK9 block. FluxOR thallium flux. inhibition, % at 10 µM. hit rate 40% among 4,900;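 active = thallium signal drop beyond 5 SD of the untreated control mean, on both duplicate plates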
Hits are given with their value; . = inactive; / = not tested or not shown. This is a sample that favours compounds with a hit; in the whole collection about 3.1% have one here.

SMILES	KCNK9 block	hERG protect	KCNQ1 act	KCNK3 inh	KCNQ1 inh	KCNK9 block conf	Kir2-1 spec	HEK293 Tl ctr
CCn1c(SC)nnc1-c1sc2cc(Cl)ccc2c1Cl	-11	.	.	.	.	60%	.	36%
O=C(O)c1ccc(-c2nc(-c3cccc(C(F)(F)F)c3)cs2)cc1	.	.	.	.	.	.	.	.
COc1ccc(N2CCN(C(=O)CSc3ncnc4scc(-c5ccc(C)cc5)c34)CC2)cc1	.	.	.	.	.	.	.	.
CCCc1cc(-c2nc(-c3ccc(Br)cc3)cs2)ccn1	-10.3	.	.	.	.	.	.	26.5%
CCCOc1ccccc1/C=C(\C#N)C(=O)Nc1cccnc1	.	.	.	.	.	/	/	/
COc1ccc(OC)c(NC(=O)COC(=O)c2ccc(OC)c(S(=O)(=O)N3CCOCC3)c2)c1	/	/	/	.	/	/	/	/
COc1cc(/C=C(\C#N)C(=O)NC2CCCCC2)ccc1OCc1ccc(C(=O)O)cc1	.	.	.	.	.	/	/	/
COc1cc(S(=O)(=O)n2cnc3ccccc32)ccc1Br	.	.	.	.	.	/	/	/
O=C(NCc1ccccc1)c1onc(CSc2ccccn2)c1C(=O)NCc1ccccc1	.	.	.	.	.	.	.	.
Cc1n[nH]c(C)c1CCC(=O)N/N=C/c1cccs1	.	.	.	.	.	/	/	/
COc1ccccc1OCc1nc(C#N)c(N2CC(C)CC(C)C2)o1 (configuration not stated)	.	.	.	.	.	.	.	.
COc1cccc(Oc2ccc(C(F)(F)F)cc2N)c1	-8.4	.	.	.	.	54%	.	32%
Cc1[nH]nc(SCC(=O)NC2CCCCC2)c1[N+](=O)[O-]	.	.	.	.	.	/	/	/
Cc1onc(-c2c(Cl)cccc2Cl)c1C(N)=O	.	.	.	.	.	/	/	/
CN(C(=O)COC(=O)c1cc(=O)[nH]c2ccccc12)c1ccccc1	/	/	/	.	/	/	/	/
COc1ccc(C(=O)N2c3cc4c(cc3C(C)=CC2(C)C)OCO4)cc1	-11	.	.	.	.	26%	.	42%
CCOC(=O)c1c(CN(C)C)n(-c2ccc(C)cc2)c2cc(Br)c(O)cc12	.	.	.	.	.	/	/	/
CN(C)c1ccc(C(c2nnnn2C(C)(C)C)N2CCN(C(=O)c3ccco3)CC2)cc1 (configuration not stated)	.	.	.	.	.	/	/	/
O=C(Nc1nc(-c2ccccc2)cs1)c1cccc(S(=O)(=O)N2CCN(Cc3ccccc3)CC2)c1	.	.	.	.	.	.	.	.
Cn1cccc1/C=C1/SC(=S)N(CC(=O)O)C1=O	.	.	.	.	.	/	/	/
O=C(Nc1nnc(-c2ccc(F)cc2)o1)C1CCCN1S(=O)(=O)c1cccs1 (configuration not stated)	.	.	.	.	.	/	/	/
O=C(Nc1nc(-c2cccs2)c(-c2ccccc2)s1)c1ccco1	-9.02	.	.	.	.	61.5%	.	26.0%
COc1ccc(/C=C2\CCC/C(=C\c3ccc(OC)c(OC)c3OC)C2=O)c(OC)c1OC	.	.	.	.	.	.	.	.
O=C(Cc1ccccc1)c1c[nH]c(C(=O)NCCCn2ccnc2)c1	.	.	.	/	.	/	/	/
CCOC(=O)C(C#N)(Cc1cc(OC)cc(OC)c1)Cc1cc(OC)cc(OC)c1	-14	.	.	.	.	56%	.	46%
Oc1ccccc1N1CCN(c2nc(-c3cccs3)nc3ccccc23)CC1	-13.4	.	.	.	.	40.0%	.	28.0%
CCOc1ccc2ncc(C(=O)c3ccc(OC)cc3)c(N3CCN(CC)CC3)c2c1	.	.	.	.	.	/	/	/

Bioassay records deposited in PubChem BioAssay by Johns Hopkins Ion Channel Center.
